Laboratory results from ChEMBL document CHEMBL4673184, “Synthesis and biological evaluation of S-lipidated lipopeptides of a connexin 43 channel inhibitory peptide” (RSC Med Chem, 2020).
Calls of active or inactive are those of the source. No cut-off for these calls is given here. Where a SMILES comes first, the peptide text is derived from it. The star is where a group is joined. Ethyl(2-stearoyloxy) = CCCCCCCCCCCCCCCCCC(=O)OCC*; Ethyl(2-palmitoyloxy) = CCCCCCCCCCCCCCCC(=O)OCC*; CH2CH2OBz(4-tBu) = CC(C)(C)c1ccc(C(=O)OCC*)cc1; Ethyl(2-decanoyloxy) = CCCCCCCCCC(=O)OCC*; Ethyl(2-butanoyloxy) = CCCC(=O)OCC*; Ethyl(2-OPiv) = CC(C)(C)C(=O)OCC*

Biological target: Gap junction alpha-1 protein (Homo sapiens) (UniProt P17302)
Test: Inhibition of Cx43 in hypoxic-acidic ion-shifted ringers solution-induced human cerebral microvascular endothelial cell model of ischaemic injury assessed as ATP release at 10 uM measured after 2 hrs by luciferin-luciferase based luminescence assay relative to control
Design: scale not given: the % may be the effect or the level left
Method in brief: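 hCMVEC (passages 8-17) seeded at 2 x 10^6/well on collagen-I (1 µg/cm²) and grown 48 h to a confluent monolayer. Washed in NR, then exposed 2 h in HAIR (pH 6.6, N₂-bubbled, low Ca²⁺, K-gluconate/NMDG) containing peptide at 10 µM. Supernatant diluted 1:10 in firefly luciferase mix and read at 560 nm against an ATP standard (0-50 nM). Expressed as % of HAIR-only, mean of n=3.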

Sequence of Gap junction alpha-1 protein (Homo sapiens) (P17302 whole entry): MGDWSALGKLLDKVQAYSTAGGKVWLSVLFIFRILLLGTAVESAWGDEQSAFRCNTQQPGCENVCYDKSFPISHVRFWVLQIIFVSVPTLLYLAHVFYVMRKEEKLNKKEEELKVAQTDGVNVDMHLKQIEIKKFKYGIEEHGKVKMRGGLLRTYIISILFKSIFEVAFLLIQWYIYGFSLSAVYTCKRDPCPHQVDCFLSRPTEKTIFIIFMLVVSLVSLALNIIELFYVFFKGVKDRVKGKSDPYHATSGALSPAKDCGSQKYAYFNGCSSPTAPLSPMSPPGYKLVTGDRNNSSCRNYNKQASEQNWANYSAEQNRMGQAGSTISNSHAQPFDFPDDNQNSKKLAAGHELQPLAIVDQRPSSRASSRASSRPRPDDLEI

`CC1(C)[C@@H](OC(=O)CCC(=O)O)CC[C@]2(C)[C@H]3C(=O)C=C4[C@@H]5C[C@@](C)(C(=O)O)CC[C@]5(C)CC[C@@]4(C)[C@]3(C)CC[C@@H]12` showed an Activity of 23.3%.
`CC(C)C[C@H](NC(=O)[C@H](Cc1ccccc1)NC(=O)[C@H](CS)NC(=O)[C@H](CC(=O)O)NC(=O)[C@@H](N)CSCCOC(=O)c1ccc(C(C)(C)C)cc1)C(=O)N[C@@H](CO)C(=O)N[C@@H](CCCNC(=N)N)C(=O)N1CCC[C@H]1C(=O)N[C@H](C(=O)N[C@@H](CCC(=O)O)C(=O)N[C@@H](CCCCN)C(=O)N[C@H](C(=O)O)[C@@H](C)O)[C@@H](C)O` (H-C(CH2CH2OBz(4-tBu))DCFLSRPTEKT-OH) was tested, and the Activity was “inactive”.
With `CC(C)C[C@H](NC(=O)[C@H](Cc1ccccc1)NC(=O)[C@H](CS)NC(=O)[C@H](CC(=O)O)NC(=O)[C@@H](N)CSCCOC(=O)C(C)(C)C)C(=O)N[C@@H](CO)C(=O)N[C@@H](CCCNC(=N)N)C(=O)N1CCC[C@H]1C(=O)N[C@H](C(=O)N[C@@H](CCC(=O)O)C(=O)N[C@@H](CCCCN)C(=O)N[C@H](C(=O)O)[C@@H](C)O)[C@@H](C)O` (H-C(Ethyl(2-OPiv))DCFLSRPTEKT-OH) the Activity was “inactive”.
With `CCCC(=O)OCCSC[C@H](N)C(=O)N[C@@H](CC(=O)O)C(=O)N[C@@H](CS)C(=O)N[C@@H](Cc1ccccc1)C(=O)N[C@@H](CC(C)C)C(=O)N[C@@H](CO)C(=O)N[C@@H](CCCNC(=N)N)C(=O)N1CCC[C@H]1C(=O)N[C@H](C(=O)N[C@@H](CCC(=O)O)C(=O)N[C@@H](CCCCN)C(=O)N[C@H](C(=O)O)[C@@H](C)O)[C@@H](C)O` (H-C(Ethyl(2-butanoyloxy))DCFLSRPTEKT-OH) the Activity was “inactive”.
In the case of `CCCCCCCCCC(=O)OCCSC[C@H](N)C(=O)N[C@@H](CC(=O)O)C(=O)N[C@@H](CS)C(=O)N[C@@H](Cc1ccccc1)C(=O)N[C@@H](CC(C)C)C(=O)N[C@@H](CO)C(=O)N[C@@H](CCCNC(=N)N)C(=O)N1CCC[C@H]1C(=O)N[C@H](C(=O)N[C@@H](CCC(=O)O)C(=O)N[C@@H](CCCCN)C(=O)N[C@H](C(=O)O)[C@@H](C)O)[C@@H](C)O` (H-C(Ethyl(2-decanoyloxy))DCFLSRPTEKT-OH), the Activity is reported as “inactive”.
`CCCCCCCCCCCCCCCC(=O)OCCSC[C@H](N)C(=O)N[C@@H](CC(=O)O)C(=O)N[C@@H](CS)C(=O)N[C@@H](Cc1ccccc1)C(=O)N[C@@H](CC(C)C)C(=O)N[C@@H](CO)C(=O)N[C@@H](CCCNC(=N)N)C(=O)N1CCC[C@H]1C(=O)N[C@H](C(=O)N[C@@H](CCC(=O)O)C(=O)N[C@@H](CCCCN)C(=O)N[C@H](C(=O)O)[C@@H](C)O)[C@@H](C)O` (H-C(Ethyl(2-palmitoyloxy))DCFLSRPTEKT-OH) was tested, and the Activity was “inactive”.
`CCCCCCCCCCCCCCCCCC(=O)OCCSC[C@H](N)C(=O)N[C@@H](CC(=O)O)C(=O)N[C@@H](CS)C(=O)N[C@@H](Cc1ccccc1)C(=O)N[C@@H](CC(C)C)C(=O)N[C@@H](CO)C(=O)N[C@@H](CCCNC(=N)N)C(=O)N1CCC[C@H]1C(=O)N[C@H](C(=O)N[C@@H](CCC(=O)O)C(=O)N[C@@H](CCCCN)C(=O)N[C@H](C(=O)O)[C@@H](C)O)[C@@H](C)O` (H-C(Ethyl(2-stearoyloxy))DCFLSRPTEKT-OH) was tested, and the Activity was “inactive”.
For `CC(C)C[C@H](NC(=O)[C@H](CSCCOC(=O)c1ccc(C(C)(C)C)cc1)NC(=O)[C@H](CS)NC(=O)[C@H](CC(=O)O)NC(=O)[C@@H](N)C(C)C)C(=O)N[C@@H](CO)C(=O)N[C@@H](CCCNC(=N)N)C(=O)N1CCC[C@H]1C(=O)N[C@H](C(=O)N[C@@H](CCC(=O)O)C(=O)N[C@@H](CCCCN)C(=O)N[C@H](C(=O)O)[C@@H](C)O)[C@@H](C)O` (H-VDCC(CH2CH2OBz(4-tBu))LSRPTEKT-OH), the Activity was “inactive”.
In the case of `CC(C)C[C@H](NC(=O)[C@H](CSCCOC(=O)C(C)(C)C)NC(=O)[C@H](CS)NC(=O)[C@H](CC(=O)O)NC(=O)[C@@H](N)C(C)C)C(=O)N[C@@H](CO)C(=O)N[C@@H](CCCNC(=N)N)C(=O)N1CCC[C@H]1C(=O)N[C@H](C(=O)N[C@@H](CCC(=O)O)C(=O)N[C@@H](CCCCN)C(=O)N[C@H](C(=O)O)[C@@H](C)O)[C@@H](C)O` (H-VDCC(Ethyl(2-OPiv))LSRPTEKT-OH), the Activity is reported as 23.4%.
In the case of `CCCC(=O)OCCSC[C@H](NC(=O)[C@H](CS)NC(=O)[C@H](CC(=O)O)NC(=O)[C@@H](N)C(C)C)C(=O)N[C@@H](CC(C)C)C(=O)N[C@@H](CO)C(=O)N[C@@H](CCCNC(=N)N)C(=O)N1CCC[C@H]1C(=O)N[C@H](C(=O)N[C@@H](CCC(=O)O)C(=O)N[C@@H](CCCCN)C(=O)N[C@H](C(=O)O)[C@@H](C)O)[C@@H](C)O` (H-VDCC(Ethyl(2-butanoyloxy))LSRPTEKT-OH), the Activity is reported as “inactive”.
`CCCCCCCCCC(=O)OCCSC[C@H](NC(=O)[C@H](CS)NC(=O)[C@H](CC(=O)O)NC(=O)[C@@H](N)C(C)C)C(=O)N[C@@H](CC(C)C)C(=O)N[C@@H](CO)C(=O)N[C@@H](CCCNC(=N)N)C(=O)N1CCC[C@H]1C(=O)N[C@H](C(=O)N[C@@H](CCC(=O)O)C(=O)N[C@@H](CCCCN)C(=O)N[C@H](C(=O)O)[C@@H](C)O)[C@@H](C)O` (H-VDCC(Ethyl(2-decanoyloxy))LSRPTEKT-OH) was tested, and the Activity was “inactive”.
With `CCCCCCCCCCCCCCCC(=O)OCCSC[C@H](NC(=O)[C@H](CS)NC(=O)[C@H](CC(=O)O)NC(=O)[C@@H](N)C(C)C)C(=O)N[C@@H](CC(C)C)C(=O)N[C@@H](CO)C(=O)N[C@@H](CCCNC(=N)N)C(=O)N1CCC[C@H]1C(=O)N[C@H](C(=O)N[C@@H](CCC(=O)O)C(=O)N[C@@H](CCCCN)C(=O)N[C@H](C(=O)O)[C@@H](C)O)[C@@H](C)O` (H-VDCC(Ethyl(2-palmitoyloxy))LSRPTEKT-OH) the Activity was “inactive”.
For `CCCCCCCCCCCCCCCCCC(=O)OCCSC[C@H](NC(=O)[C@H](CS)NC(=O)[C@H](CC(=O)O)NC(=O)[C@@H](N)C(C)C)C(=O)N[C@@H](CC(C)C)C(=O)N[C@@H](CO)C(=O)N[C@@H](CCCNC(=N)N)C(=O)N1CCC[C@H]1C(=O)N[C@H](C(=O)N[C@@H](CCC(=O)O)C(=O)N[C@@H](CCCCN)C(=O)N[C@H](C(=O)O)[C@@H](C)O)[C@@H](C)O` (H-VDCC(Ethyl(2-stearoyloxy))LSRPTEKT-OH), the Activity was “inactive”.
In the case of `CC(C)C[C@H](NC(=O)[C@H](Cc1ccccc1)NC(=O)[C@H](CS)NC(=O)[C@H](CC(=O)O)NC(=O)[C@@H](N)C(C)C)C(=O)N[C@@H](CSCCOC(=O)c1ccc(C(C)(C)C)cc1)C(=O)N[C@@H](CCCNC(=N)N)C(=O)N1CCC[C@H]1C(=O)N[C@H](C(=O)N[C@@H](CCC(=O)O)C(=O)N[C@@H](CCCCN)C(=O)N[C@H](C(=O)O)[C@@H](C)O)[C@@H](C)O` (H-VDCFLC(CH2CH2OBz(4-tBu))RPTEKT-OH), the Activity is reported as “inactive”.
For `CC(C)C[C@H](NC(=O)[C@H](Cc1ccccc1)NC(=O)[C@H](CS)NC(=O)[C@H](CC(=O)O)NC(=O)[C@@H](N)C(C)C)C(=O)N[C@@H](CSCCOC(=O)C(C)(C)C)C(=O)N[C@@H](CCCNC(=N)N)C(=O)N1CCC[C@H]1C(=O)N[C@H](C(=O)N[C@@H](CCC(=O)O)C(=O)N[C@@H](CCCCN)C(=O)N[C@H](C(=O)O)[C@@H](C)O)[C@@H](C)O` (H-VDCFLC(Ethyl(2-OPiv))RPTEKT-OH), the Activity was “inactive”.
With `CCCC(=O)OCCSC[C@H](NC(=O)[C@H](CC(C)C)NC(=O)[C@H](Cc1ccccc1)NC(=O)[C@H](CS)NC(=O)[C@H](CC(=O)O)NC(=O)[C@@H](N)C(C)C)C(=O)N[C@@H](CCCNC(=N)N)C(=O)N1CCC[C@H]1C(=O)N[C@H](C(=O)N[C@@H](CCC(=O)O)C(=O)N[C@@H](CCCCN)C(=O)N[C@H](C(=O)O)[C@@H](C)O)[C@@H](C)O` (H-VDCFLC(Ethyl(2-butanoyloxy))RPTEKT-OH) the Activity was “inactive”.
